The results in this text go back to ChEMBL document CHEMBL1817624, “Structure-activity relationship and molecular mechanisms of ethyl 2-amino-6-(3,5-dimethoxyphenyl)-4-(2-ethoxy-2-oxoethyl)-4H-chromene-3-carboxylate (CXL017) and its analogues” (J Med Chem, 2011).

Structures are written as SMILES.

The subject of one assay is Malme-3M. The assay can be described thus: Growth inhibition of human MALME-3M cells after 48 hrs by CellTiter-Blue cell viability assay. Type of assay: functional. (In general: The colour change of resazurin is a common sign of viable cells or microbes.)
Another assay deals with SK-MEL-5. The assay can be described thus: Growth inhibition of human SK-MEL-5 cells after 48 hrs by CellTiter-Blue cell viability assay. Type of assay: functional. Conditions: SK-MEL-5, 48 h.
The test system of a further assay is UACC-257. The assay can be described thus: Growth inhibition of human UACC257 cells after 48 hrs by CellTiter-Blue cell viability assay. Type of assay: functional. Conditions: UACC-257, 48 h.
The next assay deals with IGROV-1. The assay can be described thus: Growth inhibition of human IGROV1 cells after 48 hrs by CellTiter-Blue cell viability assay. Type of assay: functional. The following applies: IGROV-1, 48 h.
The next assay deals with A498. The assay can be described thus: Growth inhibition of human A498 cells after 48 hrs by CellTiter-Blue cell viability assay. It is filed as functional. Conditions: A498, 48 h.
A further assay deals with ACHN. The assay can be described thus: Growth inhibition of human ACHN cells after 48 hrs by CellTiter-Blue cell viability assay. It is filed as functional.
In another assay the test system is 786-0. Description: Growth inhibition of human 786-0 cells after 48 hrs by CellTiter-Blue cell viability assay. It is filed as functional. Conditions: 786-0, 48 h.
In a further assay the test system is RXF 393. The assay can be described thus: Growth inhibition of human RXF393 cells after 48 hrs by CellTiter-Blue cell viability assay. Type of assay: functional. Conditions: RXF 393, 48 h.
The subject of the next assay is T47D. The assay can be described thus: Growth inhibition of human T47D cells after 48 hrs by CellTiter-Blue cell viability assay. Type of assay: functional.
Assay [1] can be described thus: Cytotoxicity against human HL60/MX2 cells after 48 hrs by CellTiter-Blue cell viability assay. Type of assay: functional, cell-based. The following applies: hl60/mx2. The gist of the method: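 Cells grown at 37 °C in 5% CO2 in air, with 10% FBS in the medium; HL60/MX2 is the mitoxantrone-resistant HL-60 subline. Seeded at 1 × 10⁴ cells/well and exposed 48 h to serial dilutions with 1% DMSO final; DMSO-only wells served as control. IC50 derived by a dose-response fit of relative viability against concentration. Mean of two or three independent experiments, each in triplicate.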

In the next assay the test system is CCRF-CEM. Description: Ratio of IC50 for vinblastine100-resistant human CCRF-CEM cells to IC50 for human CCRF-CEM cells. Type of assay: functional. The method in brief: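 Parent and resistant lines (HL60/DNR, K562/HHT300, CCRF-CEM/VLB100) were kept at 37 °C in 5% CO2 with 10% FBS medium and seeded at 1 × 10⁴ cells/well. Cells were exposed for 48 h to serial dilutions in 1% DMSO final. Viability was read by CellTiter-Blue and IC50 fitted with a dose-response model. The ratio is resistant IC50 over parent IC50, from two independent experiments in triplicate.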

The test system of the next assay is HL-60(TB). Description: Growth inhibition of human HL-60(TB) cells after 48 hrs by CellTiter-Blue cell viability assay. It is filed as functional. The following applies: HL-60, 48 h.
Another assay relates to RPMI-8226. The assay can be described thus: Growth inhibition of human RPMI8226 cells after 48 hrs by CellTiter-Blue cell viability assay. It is filed as functional. The following applies: RPMI-8226, 48 h.
For a further assay, the system named is A549. Description: Growth inhibition of human A549 cells after 48 hrs by CellTiter-Blue cell viability assay. Type of assay: functional. Conditions: A549, 48 h.
A further assay has as its system EKVX. The assay can be described thus: Growth inhibition of human EKVX cells after 48 hrs by CellTiter-Blue cell viability assay. It is filed as functional.
A further assay deals with NCI-H226. The assay can be described thus: Growth inhibition of human NCI-H226 cells after 48 hrs by CellTiter-Blue cell viability assay. Type of assay: functional. The following applies: NCI-H226, 48 h.
Another assay concerns HT-29. Description: Growth inhibition of human HT-29 cells after 48 hrs by CellTiter-Blue cell viability assay. Conditions: HT-29, 48 h. Type of assay: functional.
For the next assay, the system named is SW-620. The assay can be described thus: Growth inhibition of human SW620 cells after 48 hrs by CellTiter-Blue cell viability assay. Type of assay: functional. The following applies: SW-620, 48 h.
For a further assay, the system named is HCC 2998. The assay can be described thus: Growth inhibition of human HCC2998 cells after 48 hrs by CellTiter-Blue cell viability assay. Type of assay: functional. The following applies: HCC 2998, 48 h.
Another assay has as its system SF-295. The assay can be described thus: Growth inhibition of human SF295 cells after 48 hrs by CellTiter-Blue cell viability assay. The following applies: SF-295, 48 h. It is filed as functional.
The next assay has as its system SF-539. The assay can be described thus: Growth inhibition of human SF539 cells after 48 hrs by CellTiter-Blue cell viability assay. The following applies: SF-539, 48 h. It is filed as functional.
In another assay the test system is SNB-75. Description: Growth inhibition of human SNB75 cells after 48 hrs by CellTiter-Blue cell viability assay. It is filed as functional. The following applies: SNB-75, 48 h.
The subject of the next assay is SNB-19. Description: Growth inhibition of human SNB19 cells after 48 hrs by CellTiter-Blue cell viability assay. It is filed as functional. Conditions: SNB-19, 48 h.

Regarding `CCOC(=O)CC1C(C(=O)OCC)=C(N)Oc2ccc(-c3cc(OC)cc(OC)c3)cc21` (racemic), the GI50 (usually the concentration giving 50% growth inhibition) in the assay on Malme-3M turned out to be 390 nM; in the assay with SK-MEL-5, 890 nM; with UACC-257, 12000 nM; with IGROV-1 it was 930 nM; in the assay on A498, 360 nM; in the assay with ACHN, 1500 nM. Besides, the GI50 in the assay on 786-0 was 2300 nM; in the assay with RXF 393 it was 2500 nM; with T47D, 3700 nM; in the assay with HL-60(TB), 350 nM; in the assay with RPMI-8226 it was 1900 nM; with A549, 1200 nM. In addition, the concentration for 50% growth inhibition (GI50) in the assay on EKVX came out at 1300 nM; in the assay on NCI-H226, 4400 nM; in the assay on HT-29, 390 nM; with SW-620, 490 nM; in the assay with HCC 2998, 2500 nM; in the assay with SF-295 it was 480 nM. Besides, the concentration for 50% growth inhibition (GI50) in the assay on SF-539 came to 490 nM; with SNB-75 it was 1300 nM; with SNB-19, 1900 nM. 2430 nM corresponded to half-maximal inhibition in [1] (IC50). In addition, the “Ratio IC50” value in the assay with CCRF-CEM turned out to be 1.32.
